# Screening results as filed in PubChem BioAssay.
# Only some compounds are listed: those with a hit (about 2.6% of all), similar ones and a draw of the others.
# VIM-2 inh: blocks Pseudomonas aeruginosa VIM-2 metallo-beta-lactamase; inhibition, % at 5.6 µM; hit rate 0.89% among 290,000; purified VIM-2, nitrocefin hydrolysis, epi-absorbance fluorescence;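 active = inhibition above the mean of all tested compounds plus 3 SD, cutoff set per screening run, cut at about 7.5% in these data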;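 also: red hydrolysis product quenches plate fluorescence so inhibitors raise well fluorescence; 0% = enzyme with DMSO and 100% = DMSO without enzyme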
# Runt-CBFb FRET: Runt domain-CBFb interaction inhibition. Q01196+Q13951. Cerulean-Runt/Venus-CBFb FRET ratio 530/480, 1 h. inhibition, % at 20 µM. hit rate 0.46% among 220,000. AID 1496;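 active = inhibition over about 50% at 20 µM in the single-dose screen, limit read from the data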;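 also: 0% = DMSO wells and 100% = excess unlabeled CBFb competitor control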
# Target sequence (Q01196 whole entry, looked up, the tested form may be a part): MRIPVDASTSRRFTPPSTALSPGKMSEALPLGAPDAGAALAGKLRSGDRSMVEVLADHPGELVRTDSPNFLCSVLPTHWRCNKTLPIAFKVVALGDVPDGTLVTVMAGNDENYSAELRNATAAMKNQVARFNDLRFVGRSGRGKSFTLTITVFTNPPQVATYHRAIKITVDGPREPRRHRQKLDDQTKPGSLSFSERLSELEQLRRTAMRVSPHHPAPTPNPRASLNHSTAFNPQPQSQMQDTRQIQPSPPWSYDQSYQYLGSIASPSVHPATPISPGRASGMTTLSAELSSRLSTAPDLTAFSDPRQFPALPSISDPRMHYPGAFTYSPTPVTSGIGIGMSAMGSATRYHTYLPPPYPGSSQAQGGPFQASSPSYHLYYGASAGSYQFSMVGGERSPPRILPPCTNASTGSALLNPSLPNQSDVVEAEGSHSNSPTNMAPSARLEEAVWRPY
# Target sequence (Q13951 whole entry, looked up, the tested form may be a part): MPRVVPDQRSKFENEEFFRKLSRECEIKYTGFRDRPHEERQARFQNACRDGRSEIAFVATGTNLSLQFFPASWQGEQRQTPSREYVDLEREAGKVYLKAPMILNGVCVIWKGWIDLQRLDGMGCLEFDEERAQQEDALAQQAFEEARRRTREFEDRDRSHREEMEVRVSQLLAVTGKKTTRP
#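 Measured by: fluorescence energy transfer, 422 nm excitation, 530/480 nm emission; Assay system: Cerulean-Runt domain; Medium: Tris pH 7.5 buffer with BSA; Measure: loss of energy transfer signal; Controls: 5 µM unlabeled CBFb as full-inhibition high control; Incubation: protein complex preformed 1 h, compound exposure 1 h, room temperature, dark.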
# IMP-1 inhibitor: inhibitors of Pseudomonas aeruginosa IMP-1 metallo-beta-lactamase; purified IMP-1, nitrocefin hydrolysis, epi-absorbance fluorescence; inhibition, % at 5.6 µM; hit rate 0.45% among 290,000; AID 1556;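 active = inhibition above the mean plus 3 SD of all compounds in the same screening run, cut at about 4.5% in these data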;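 also: 0% = IMP-1 with DMSO and 100% = DMSO wells lacking enzyme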
#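 System: purified IMP-1 / Input: IMP-1 dispensed at 0.2 nM / Medium: 50 mM HEPES pH 7.1, 50 µM ZnSO4, 0.05% Brij 35 / Timing: 15 min enzyme–compound preincubation, then 25 min nitrocefin reaction, 25 °C / Technique: plate fluorescence quenching by hydrolysis product, ex 480/em 530 nm / Repeats: singlicate testing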
# Runt-SMMHC FRET: blocks binding of human RUNX1 Runt domain to CBFb-SMMHC; Q01196+Q13951; Cerulean-Runt/Venus-CBFb-SMMHC FRET ratio 530/480, 1 h; inhibition, % at 20 µM; hit rate 0.74% among 220,000;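 active = mean inhibition across duplicate retests at 20 µM reaching about 50%, limit read from the data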;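 also: 0% = DMSO wells and 100% = wells with excess untagged CBFb-SMMHC; inhibitors lower the FRET ratio by blocking Runt binding to CBFb-SMMHC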
# RanGTP-Impb inh: disruptors of Ran-importin-beta complex formation – biochemical, FRET, CFP-Ran, YFP-importin-beta, homogeneous, primary screen. hit rate 1.1% among 300,000. inhibition, % (concentration not given with the values). cell-free CFP-Ran/YFP-importin-beta FRET ratio;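 active = more than half of the replicate wells show a fall in the fluorescence ratio signal beyond about 16%, limit read from the data, passing the limit was not always enough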;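 also: 0% = DMSO wells and 100% = Ran loaded with GDP instead of GTP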
# * marks the source's active call; other numbers are inactive results; ? = inconclusive; / = no result given; ! = repeats disagree.
SMILES,VIM-2 inh,Runt-CBFb FRET,IMP-1 inhibitor,Runt-SMMHC FRET,RanGTP-Impb inh
CC12CCC(=O)N1c1c(sc3nc(N4CCOCC4)c4c(c13)CCCC4)C(=O)N2 (stereo not drawn),3.2,5.1,-1.0,95.9*,-1.0
COc1ccc(CCn2c(=N)c(C(=O)NCCN3CCOCC3)cc3c(=O)n4ccccc4nc32)cc1OC,8.2*,/,0.7,/,-0.6
Clc1cccc2c3c([nH]c12)CCNC3,-3.5,/,-0.8,/,2.9
Cn1c(=O)n(Cc2ccccc2F)c2ccccc21,-1.4,1.8,-3.0,-1.2,40.4*
CCCc1cc(=O)oc2cc(OCC(=O)NC3CCN(Cc4ccccc4)CC3)ccc12,3.2,/,-1.2,/,-1.8
CCCC[C@@H]1CNC(=O)C(=O)N1CCc1cccc2ccccc12,/,/,/,/,2.6
CCN(c1ccccc1)S(=O)(=O)c1nnc(NC(=O)c2ccccc2OC)s1,-0.2,/,-0.9,/,18.9*
COCCn1c(=N)c(S(=O)(=O)c2ccc(Br)cc2)cc2c(=O)n3ccccc3nc21,3.0,/,-1.3,/,119.0*
O=C(Cc1ccc(-c2ccccc2)cc1)Nc1ncccc1O,-4.7,/,32.8*,/,3.7
CC1CCCCN1CCCNc1ccc(C(CC(N)=O)NC(=O)Cc2cccc3ccccc23)cc1[N+](=O)[O-] (stereo not drawn),-0.8,/,-2.4,/,29.9*
CC1=C(C(=O)OCC2CCCO2)C(c2ccncc2)C2=C(CC(C)(C)CC2=O)N1 (stereo not drawn),-5.4,42.3,-1.6,86.3*,?
Cc1c2cc(O)c(=O)cc-2oc2cc(O)c(O)cc12,-0.8,0.9,6.5*!,-168.2,-1.0
CCC1CCCCN1Cc1c(O)ccc2c(=O)c(-c3ccccc3OC)coc12 (stereo not drawn),/,/,/,/,1.7
COCC(N)(c1ccccc1)c1nc2ccccc2n1C (stereo not drawn),9.0*,0.4,-2.8,2.3,2.8
Cc1ccc(NC(=O)Cn2ccnc2)cc1C,-2.1,/,-1.3,/,1.6
O=C(N/N=C/c1coc2ccccc2c1=O)c1ccncc1,-5.1,/,2.8,/,-1.7
C=CCn1c(O)c(C=Nc2ccccc2)sc1=S,-2.5,1.5,-0.1,12.4,-2.7
CCN(C(=O)c1nn(-c2ccc(OC)cc2)c(=O)c2c1c1ccccc1n2C)c1ccc(OC)cc1,0.2,-3.5,-4.1,-3.3,-3.0
COCCn1c(C)cc2c(c1=O)C(c1ccccc1F)C(C#N)=C(N)O2 (stereo not drawn),-5.1,6.0,-3.9,32.8,63.0*
O=C(C1CC(c2ccc(F)cc2)=NO1)N1CCc2ccccc2C1 (stereo not drawn),-3.0,2.4,-4.5,-2.3,4.4
Nc1c2ccccc2nc2ccccc12,3.2,9.8,-2.4,81.6*,175.2*
O=C(c1cc2c(ccc3ccccc32)oc1=O)N1CCCC1,0.3,5.2,0.4,12.3,-0.1
CCCS(=O)(=O)c1c(S(=O)(=O)CCC)c2cc(-c3ccncc3)ccn2c1C(=O)OC,-1.4,17.6,-2.8,109.2*,-1.9
CCOC(=O)/C(C#N)=C\C=C1C=CN(C)C=C1,-0.8,/,-3.0,-86.0,50.9*
CN1C(=O)c2cccc3c(S(=O)(=O)Nc4ccc(O)c(C(=O)O)c4)ccc1c23,11.6*,/,1.8,/,3.9
SMILES,VIM-2 inh,Runt-CBFb FRET,IMP-1 inhibitor,Runt-SMMHC FRET,RanGTP-Impb inh
C(=C/c1nccc2c1[nH]c1ccccc12)/c1ccc2c(c1)OCO2,-2.0,25.8,-1.9,53.0*,119.8*
CCOC(=O)c1c(CC(C)C)csc1/N=C/C1C(=O)CC(C)(C)CC1=O,-2.1,-14.4,9.1*,-16.5,1.1
c1ccc(-c2nc(N3CCCCCC3)c3ccccc3n2)nc1,2.6,2.5,5.8*,-1.9,1.0
CC1=CC(C)C(C(=O)O)C(C(=O)N2CCN(C)CC2)C1 (stereo not drawn),9.3*,0.6,-1.8,-4.6,-1.5
COc1ccc(CN2CCN(Cc3ccc(Br)cc3)CC2)c(OC)c1OC,0.2,/,1.2,/,2.1
Nc1cccc2c1C(=O)N(C(=O)c1ccc(Cl)c(S(=O)(=O)N3CCCCCC3)c1)C2=O,-2.1,-11.5,4.8*,61.6*,19.8*
CC(=O)c1nn(-c2cccc(Br)c2)cc1C(=O)c1ccc(Br)cc1,-5.3,-0.2,1.2,0.1,29.2*
Cc1cccc(N=C2NC(=O)/C(=C/C=C/c3ccco3)S2)c1C,-2.1,22.5,4.8*,-9.6,-4.3
COc1ccc(C2C(C#N)=C(N)Oc3cccc(O)c32)cc1 (stereo not drawn),1.6,/,-2.0,/,51.3*
CC(=O)COc1ccc2c(c1C)O/C(=C\c1ccco1)C2=O,2.9,/,1.2,/,18.3*
O=C(O)c1ccc(Nc2nc(-c3ccccc3)nc3ccccc23)cc1,-0.6,/,-2.1,/,-0.7
NS(=O)(=O)c1ccc(NNC(=O)c2ccccc2)cc1,0.0,3.1,-1.5,-4.0,0.6
COc1ccc(CNC(=O)c2oc3ccc(S(=O)(=O)N4CCOCC4)cc3c2C)cc1,-1.5,/,-4.2,/,-0.1
COc1ccc(CNC(=O)CN(C(=O)c2snc(C(N)=O)c2N)c2ccc(OC)c(OC)c2)cc1,-1.6,/,-3.5,/,-1.2
c1ccc(-c2nc(N3CCOCC3)c3ccccc3n2)nc1,3.9,-0.9,-11.4,-0.7,-1.5
CCN(CC)c1ccc(/C=N/NC(=O)c2cccc(S(=O)(=O)N3CCOCC3)c2)c(O)c1,-3.4,20.3,-3.6,91.9*,-0.7
NS(=O)(=O)c1cccc(NC(=O)COC(=O)Cc2ccc(S(=O)(=O)N3CCCCC3)s2)c1,-3.7,-5.2,5.6*,1.2,1.4
COc1ccccc1CNC(=O)C(=O)NCC(c1ccco1)N1CCOCC1 (stereo not drawn),-3.3,0.0,-2.4,1.5,2.1
CC(=O)c1ccc(N2CCN(c3ccc4cc(S(=O)(=O)N5CCC(C)CC5)ccc4n3)CC2)cc1,-2.0,/,12.4*,/,0.0
CCNC(=O)NC(=O)COC(=O)c1ccccc1SCC(=O)NC(=O)NCC,11.0*,4.6,3.8,17.8,9.5
Cc1ccc(N(O)C(=O)NCCCCNC(=O)N(O)c2ccc(C)cc2)cc1,1.9,/,-0.3,/,7.2
CC1CCCCN1CCCNc1ccc(C(CC(N)=O)NC(=O)Cc2ccc(Cl)cc2)cc1[N+](=O)[O-] (stereo not drawn),-1.8,/,-2.6,/,-2.1
CC1(c2nnc(-c3ccccc3)o2)CC(c2ccccc2)=NO1 (stereo not drawn),/,/,/,/,0.1
CCOCCCn1c(=NC(C)=O)c(C#N)cc2c(=O)n3ccccc3nc21,1.0,28.2,-0.1,88.1*,123.1*
CCOCCCNC(=O)c1cn(CC)c2ccc(S(=O)(=O)N(C)C3CCCCC3)cc2c1=O,0.7,/,-1.9,/,-1.8
Cc1c(NC(=O)CN2C(=O)NC(CCc3ccccc3)C2=O)c(=O)n(-c2ccccc2)n1C (stereo not drawn),0.1,0.3,-2.5,2.3,34.2*
c1ccc(Oc2c3ccccc3nc3ccccc23)cc1,-0.3,33.8,-1.5,74.3*,8.6
CCCC(C)NC(=O)c1cc(C(=O)OC)cc([N+](=O)[O-])c1 (stereo not drawn),-2.5,-2.1,-2.6,1.8,0.3
O=C(COC(=O)c1ccc(O)cc1)NCc1ccc2c(c1)OCO2,-0.4,-0.2,-0.7,-0.1,0.6
